System: not listed separately
Experiment: Therapeutic index, ratio of TC50 for human A549 cells under dark to IC50 for human A549 cells irradiated with 1 J/cm2 of 650 nanometer laser light
Format: toxicity, cell-based
Details: read-out: TI; call rule not given here
Outline: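 A549 cells (F-12K, 10% FBS, 37 °C, 5% CO2) seeded 24 h, then exposed to 0–10 photosensitizer for 24 h. Dark arm: MTT 48 h later. Light arm: 650 nm laser, 1 J/cm2 (25 mW/cm2, 40 s), then MTT. A570 viability relative to control, triplicate. Ratio = dark TC50 / irradiated IC50.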

SMILES	selectivity ratio
C=Cc1c(C)c2cc3nc(c4c5[nH]c(cc6nc(cc1[nH]2)C(C)=C6CC)c(C)c5C(=O)C4)[C@@H](CCC(=O)NCC(=O)CCC(=O)O)[C@@H]3C	1.59

System: not listed separately
Experiment: Octanol/water partition coefficient, logP of compound by shake flask method
Format: physicochemical
Details: not given
Outline: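 Shake-flask method: equilibrium concentrations in octanol and water measured by UV-vis absorbance; log P taken as log of octanol/water concentration ratio (mg/L).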

logP	SMILES
2.28	C=Cc1c(C)c2cc3nc(c4c5[nH]c(cc6nc(cc1[nH]2)C(C)=C6CC)c(C)c5C(=O)C4)[C@@H](CCC(=O)NCC(=O)CCC(=O)O)[C@@H]3C

System: not listed separately
Experiment: Absorption property of compound in DMSO assessed as strong absorption wavelength at 1 x 10^-3 M by UV-spectra analysis
Format: physicochemical
Details: 1000 µM
Outline: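 Stocks 1 mM in DMSO; spectra run over […] range (units as printed), 300–800 nm in 1 nm steps, room temperature, quartz cuvettes, UV-vis spectrophotometer.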

Activity [nm]	SMILES
660 to 670	C=Cc1c(C)c2cc3nc(c4c5[nH]c(cc6nc(cc1[nH]2)C(C)=C6CC)c(C)c5C(=O)C4)[C@@H](CCC(=O)NCC(=O)CCC(=O)O)[C@@H]3C

System: not listed separately
Experiment: Emission property of a compound in DMSO assessed as red shift at 5 uM on excitation with light at 410 to 415 nm by 3D fluorescence spectra analysis
Format: physicochemical
Details: not given
Outline: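 Stock 1 mM in DMSO, measured at […] (so in the source); excitation scanned 350–640 nm, emission 600–750 nm, 1 nm steps, room temperature, quartz cuvettes; 3D fluorescence matrix spectra recorded.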

Activity [nm]	SMILES
661 to 669	C=Cc1c(C)c2cc3nc(c4c5[nH]c(cc6nc(cc1[nH]2)C(C)=C6CC)c(C)c5C(=O)C4)[C@@H](CCC(=O)NCC(=O)CCC(=O)O)[C@@H]3C

System: not listed separately
Experiment: Induction of ROS generation in DMF solution assessed as slope of the photodegradation rate of DPBF at 2 uM followed by irradiation measured every 10 secs by spectrophotometric analysis
Format: functional
Details: not given

SMILES	K [s⁻¹]
C=Cc1c(C)c2cc3nc(c4c5[nH]c(cc6nc(cc1[nH]2)C(C)=C6CC)c(C)c5C(=O)C4)[C@@H](CCC(=O)NCC(=O)CCC(=O)O)[C@@H]3C	0.0251

System: not listed separately
Experiment: Drug uptake in human A549 cells incubated upto 24 hrs by fluorescence spectrophotometer analysis
Format: ADME, cell-based
Details: a549, 24 h
Outline: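 A549 cells (F-12K, 10% FBS, 37 °C, 5% CO2) grown in 24 wells and exposed to photosensitizer for 0.5, 1, 2, 4, 8, 12 or 24 h; cells harvested by digestion, fluorescence read on a spectrophotometer.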

Drug uptake	SMILES
Active	C=Cc1c(C)c2cc3nc(c4c5[nH]c(cc6nc(cc1[nH]2)C(C)=C6CC)c(C)c5C(=O)C4)[C@@H](CCC(=O)NCC(=O)CCC(=O)O)[C@@H]3C

System: not listed separately
Experiment: Dark toxicity in human A549 cells assessed as reduction in cell viability incubated under dark for 24 hrs measured after 48 hrs by MTT assay
Format: cell-based
Details: read-out: TC50
Outline: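 A549 cells seeded at 5×10^4 cells/100 µL per well for 24 h, treated in the dark with […] (so in the source) for 24 h; MTT added 4 h, absorbance 570 nm, 48 h later; viability as OD treated/OD control; triplicate, mean ± SD.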

SMILES	CC50 at 24 h [nM]
C=Cc1c(C)c2cc3nc(c4c5[nH]c(cc6nc(cc1[nH]2)C(C)=C6CC)c(C)c5C(=O)C4)[C@@H](CCC(=O)NCC(=O)CCC(=O)O)[C@@H]3C	3190

System: A549
Experiment: Phototoxicity against human A549 cells assessed as reduction in cell proliferation irradiated with 1 J/cm2 of 650 nanometer laser light preincubated for 24 hrs measured after 48 hrs by MTT assay
Format: functional, cell-based
Details: A549, light or radiation study
Outline: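 A549 cells seeded 5×10^4 cells/100 µL per well, given […] for 24 h, then 650 nm semiconductor laser at 1 J/cm2 (25 mW/cm2, 40 s); MTT 4 h, absorbance 570 nm; viability vs control; triplicate, mean ± SD.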

SMILES	IC50 [nM]
C=Cc1c(C)c2cc3nc(c4c5[nH]c(cc6nc(cc1[nH]2)C(C)=C6CC)c(C)c5C(=O)C4)[C@@H](CCC(=O)NCC(=O)CCC(=O)O)[C@@H]3C	2010

System: A549
Experiment: Photodynamic antitumor activity against human A549 cells xenografted in BALB/c nude mouse assessed as decrease in tumor weight at 0.3 mg/kg, iv followed by laser light irradiation at 120 J/cm2 measured after 14 days
Format: functional
Details: not given
Outline: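 Male BALB/c nude mice (5–6 weeks, 14–16 g) given 2×10^6 A549 cells s.c. in 0.2 mL PBS; at 6–7 mm tumors randomized into ten groups; drug via tail vein, 650 nm diode laser 120 J/cm2 at 180 mW/cm2 24 h later; caliper volume a×b²/2, followed 14 days.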

SMILES	Activity [g]
C=Cc1c(C)c2cc3nc(c4c5[nH]c(cc6nc(cc1[nH]2)C(C)=C6CC)c(C)c5C(=O)C4)[C@@H](CCC(=O)NCC(=O)CCC(=O)O)[C@@H]3C	0.2826

System: not listed separately
Experiment: Induction of ROS generation in DMF solution assessed as ROS quantum yield at 2 uM followed by irradiation measured every 10 secs by spectrophotometric analysis
Format: functional
Details: not given

SMILES	Ratio
C=Cc1c(C)c2cc3nc(c4c5[nH]c(cc6nc(cc1[nH]2)C(C)=C6CC)c(C)c5C(=O)C4)[C@@H](CCC(=O)NCC(=O)CCC(=O)O)[C@@H]3C	1.25

System: not listed separately
Experiment: Absorption property of compound in DMSO assessed as Q band absorption at 1 x 10^-3 mM by UV-spectra analysis
Details: 1 µM

Activity [nm]	SMILES
669	C=Cc1c(C)c2cc3nc(c4c5[nH]c(cc6nc(cc1[nH]2)C(C)=C6CC)c(C)c5C(=O)C4)[C@@H](CCC(=O)NCC(=O)CCC(=O)O)[C@@H]3C

Source: ChEMBL document CHEMBL4376862, “Synthesis and evaluation of novel chlorophyll a derivatives as potent photosensitizers for photodynamic therapy” (Eur J Med Chem, 2020)
